Columns and labels:
Assay type in all cases: functional
[1] = tested on: Staphylococcus aureus; assay: Antibacterial activity was evaluated against Staphylococcus aureus
Summary of the method: (§1)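 MIC against aerobic bacteria, measured at Bayer AG, by standard agar dilution or broth microdilution per NCCLS M7-A5 guidelines. MIC taken as lowest concentration visibly inhibiting growth after in vitro incubation, read when untreated culture growth becomes visible; expressed as log 1/C.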

[2] = tested on: Pseudomonas aeruginosa; assay: Antibacterial activity was evaluated against Pseudomonas aeruginosa; summary of the method: as §1
[3] = tested on: Escherichia coli; assay: Antibacterial activity was evaluated against Escherichia coli; summary of the method: as §1
[4] = tested on: Enterococcus faecalis; assay: Antibacterial activity was evaluated against Enterococcus faecalis; summary of the method: as §1
[5] = tested on: Enterococcus faecalis; assay: Antibacterial activity evaluated against Enterococcus faecalis; summary of the method: as §1

Row | Compound | Log 1/C [1] | Log 1/C [2] | Log 1/C [3] | Log 1/C [4] | Log 1/C [5]
1 | C[C@@]12CN(c3c(F)cc4c(=O)c(C(=O)O)cn(C5C[C@@H]5F)c4c3F)C[C@@H]1CCCN2 (some centres not stated) | 7.16 | 6.25 | 7.46 | 6.86 | –
2 | C[C@H]1COc2c(N3CCN(C)CC3)c(F)cc3c(=O)c(C(=O)O)cn1c23.C[C@H]1COc2c(N3CCN(C)CC3)c(F)cc3c(=O)c(C(=O)O)cn1c23.O [LEVOFLOXACIN] | 6.5 | 6.2 | 7.41 | – | 6.2
3 | CCn1cc(C(=O)O)c(=O)c2cc(F)c(N3CCNC(C)C3)c(F)c21 (configuration not stated) [LOMEFLOXACIN] | 5.85 | 5.85 | 7.07 | – | 5.24
4 | COc1c(N2C[C@@H]3CCCN[C@@H]3C2)c(F)cc2c(=O)c(C(=O)O)cn(C3CC3)c12 [MOXIFLOXACIN] | 7.16 | 5.64 | 7.46 | 6.55 | –
5 | CCn1cc(C(=O)O)c(=O)c2cc(F)c(N3CCNCC3)cc21 [NORFLOXACIN] | 5.55 | 5.85 | 6.76 | – | 5.55
6 | CCn1cc(C(=O)O)c(=O)c2cc(F)c(N3CCN(C)CC3)cc21 [PEFLOXACIN] | 6.12 | 5.82 | 7.05 | – | 5.52
7 | N[C@@H]1CN(c2c(F)cc3c(=O)c(C(=O)O)cn([C@@H]4C[C@@H]4F)c3c2Cl)CC12CC2 [SITAFLOXACIN ANHYDROUS] | 7.74 | 6.84 | 8.04 | – | 7.45
8 | C[C@@H]1CN(c2c(F)c(N)c3c(=O)c(C(=O)O)cn(C4CC4)c3c2F)C[C@H](C)N1 [SPARFLOXACIN] | 6.8 | 5.59 | 7.42 | – | 6.2
